In ChEMBL document CHEMBL1127487, “Cyclic enkephalin analogs with exceptional potency at peripheral delta opioid receptors” (J Med Chem, 1994):
Where a SMILES comes first, the peptide text is derived from it. Bridges are numbered along the chain shown (N, C = ends). [ ]: non-standard residue; d: D form. dPen = CC(C)(S)[C@@H](N)C(=O)O

Biological target: Delta-type opioid receptor (Rattus norvegicus, UniProt P33533)
Assay: Binding affinity towards delta opioid receptor was determined in rat brain using [H]-[p-Cl-Phe4]-DPDPE as radioligand
Assay type: tissue-based
Procedure, shortened: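 Rat brain membranes washed in 50 mM Tris-HCl pH 7.4, preincubated 30 min at 25 °C to strip endogenous peptides. Buffer contains BSA, bestatin, bacitracin, captopril and toluenesulfonyl fluoride. Incubation 3 h at 25 °C. Nonspecific binding with 10 μM naltrexone. Filtration, scintillation counting, nonlinear least-squares fit, n ≥ 6.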

Chain of Delta-type opioid receptor (Rattus norvegicus, UniProt P33533) (P33533 whole entry): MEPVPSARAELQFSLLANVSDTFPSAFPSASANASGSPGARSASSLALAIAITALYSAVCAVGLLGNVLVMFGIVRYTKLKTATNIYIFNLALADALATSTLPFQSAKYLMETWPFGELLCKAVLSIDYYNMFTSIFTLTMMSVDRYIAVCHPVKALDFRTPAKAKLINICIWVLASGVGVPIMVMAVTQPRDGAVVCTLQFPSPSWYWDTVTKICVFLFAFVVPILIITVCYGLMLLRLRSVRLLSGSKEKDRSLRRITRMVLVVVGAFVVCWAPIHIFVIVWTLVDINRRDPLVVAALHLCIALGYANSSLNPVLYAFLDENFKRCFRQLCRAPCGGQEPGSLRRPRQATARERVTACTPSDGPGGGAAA

**Q.** Which IC50 does the source give for `CC1(C)SSC[C@@H](C(=O)N[C@@H](Cc2ccccc2)C(=O)O)NC(=O)[C@H](Cc2ccc(I)cc2)NC(=O)CNC(=O)[C@@H]1NC(=O)[C@@H](N)Cc1ccc(O)cc1` here?
**A.** 1.2 nM

**Q.** With `CC1(C)SSC[C@@H](C(=O)N[C@@H](Cc2ccccc2)C(=O)O)NC(=O)[C@H](Cc2ccc(Br)cc2)NC(=O)CNC(=O)[C@@H]1NC(=O)[C@@H](N)Cc1ccc(O)cc1` as the compound, how does the IC50 read?
**A.** 1 nM

**Q.** Which IC50 does the source give for `CC1(C)SSC[C@@H](C(=O)N[C@@H](Cc2ccccc2)C(=O)O)NC(=O)[C@H](Cc2ccc(Cl)cc2)NC(=O)CNC(=O)[C@@H]1NC(=O)[C@@H](N)Cc1ccc(O)cc1` here?
**A.** 0.51 nM

**Q.** Which IC50 does the source give for `CC1(C)SSC[C@@H](C(=O)N[C@@H](Cc2ccccc2)C(=O)O)NC(=O)[C@H](Cc2ccc(F)cc2)NC(=O)CNC(=O)[C@@H]1NC(=O)[C@@H](N)Cc1ccc(O)cc1` here?
**A.** 0.71 nM

**Q.** For `CC1(C)SSC[C@@H](C(=O)N[C@@H](Cc2ccccc2)C(=O)O)NC(=O)[C@H](Cc2ccccc2)NC(=O)CNC(=O)[C@@H]1NC(=O)[C@@H](N)Cc1ccc(O)cc1` (H-Y[dPen]GFCF-OH; disulfide 2-5), which IC50 is on record?
**A.** 1.4 nM

Biological target: Mu-type opioid receptor (Rattus norvegicus, UniProt P33535)
Sequence (P33535 whole entry): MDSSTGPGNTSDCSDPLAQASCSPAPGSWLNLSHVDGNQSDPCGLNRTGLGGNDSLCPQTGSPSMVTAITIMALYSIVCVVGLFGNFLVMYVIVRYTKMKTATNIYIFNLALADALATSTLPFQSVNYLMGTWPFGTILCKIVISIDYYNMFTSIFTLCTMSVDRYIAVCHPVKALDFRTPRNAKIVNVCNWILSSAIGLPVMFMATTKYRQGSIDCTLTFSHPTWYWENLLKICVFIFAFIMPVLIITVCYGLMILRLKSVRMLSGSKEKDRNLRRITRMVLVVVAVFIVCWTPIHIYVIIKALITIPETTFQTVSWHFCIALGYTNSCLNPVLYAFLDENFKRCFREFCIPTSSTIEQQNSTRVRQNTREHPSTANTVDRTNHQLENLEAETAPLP
Assay: Binding affinity towards mu opioid receptor was determined in rat brain using [3H]CTOP as radioligand
Assay type: tissue-based
Procedure, shortened: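 Rat brain membranes washed in 50 mM Tris-HCl pH 7.4, preincubated 30 min at 25 °C. Competition against 0.5 nM [3H]CTOP, 10 analog concentrations over an 800-fold range, in peptidase-inhibitor buffer with BSA. Incubation 3 h at 25 °C. Nonspecific binding defined by 10 μM naltrexone. Bound ligand filtered and counted; IC50 by nonlinear least-squares regression, at least three runs in duplicate.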

**Q.** With `CC1(C)SSC[C@@H](C(=O)N[C@@H](Cc2ccccc2)C(=O)O)NC(=O)[C@H](Cc2ccc(I)cc2)NC(=O)CNC(=O)[C@@H]1NC(=O)[C@@H](N)Cc1ccc(O)cc1` as the compound, how does the IC50 read?
**A.** 1600 nM

**Q.** Which IC50 does the source give for `CC1(C)SSC[C@@H](C(=O)N[C@@H](Cc2ccccc2)C(=O)O)NC(=O)[C@H](Cc2ccc(Br)cc2)NC(=O)CNC(=O)[C@@H]1NC(=O)[C@@H](N)Cc1ccc(O)cc1` here?
**A.** 530 nM

**Q.** Which IC50 does the source give for `CC1(C)SSC[C@@H](C(=O)N[C@@H](Cc2ccccc2)C(=O)O)NC(=O)[C@H](Cc2ccc(Cl)cc2)NC(=O)CNC(=O)[C@@H]1NC(=O)[C@@H](N)Cc1ccc(O)cc1` here?
**A.** 83 nM

**Q.** Which IC50 does the source give for `CC1(C)SSC[C@@H](C(=O)N[C@@H](Cc2ccccc2)C(=O)O)NC(=O)[C@H](Cc2ccc(F)cc2)NC(=O)CNC(=O)[C@@H]1NC(=O)[C@@H](N)Cc1ccc(O)cc1` here?
**A.** 110 nM

**Q.** With `CC1(C)SSC[C@@H](C(=O)N[C@@H](Cc2ccccc2)C(=O)O)NC(=O)[C@H](Cc2ccccc2)NC(=O)CNC(=O)[C@@H]1NC(=O)[C@@H](N)Cc1ccc(O)cc1` (H-Y[dPen]GFCF-OH; disulfide 2-5) as the compound, how does the IC50 read?
**A.** 280 nM

Biological target: Mu-type opioid receptor (Cavia porcellus, UniProt P97266)
Sequence (P97266 whole entry): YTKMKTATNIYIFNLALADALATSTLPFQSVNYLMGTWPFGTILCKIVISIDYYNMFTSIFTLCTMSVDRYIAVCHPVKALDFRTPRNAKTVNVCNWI
Assay: Inhibitory concentration against electrically evoked contractions of guinea pig ileum longitudinal muscle-myenteric plexus
Assay type: functional, tissue-based
Procedure, shortened: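 Longitudinal muscle-myenteric plexus strips from male Hartley guinea pigs (250–500 g) in oxygenated Krebs bicarbonate at 37 °C, 1-g tension. Transmural stimulation at 0.1 Hz, 0.4-ms pulses, supramaximal voltage. Cumulative agonist doses with 3 min contact each. Inhibition is relative to contraction height over the preceding 1 min.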

**Q.** For `CC1(C)SSC[C@@H](C(=O)N[C@@H](Cc2ccccc2)C(=O)O)NC(=O)[C@H](Cc2ccc(I)cc2)NC(=O)CNC(=O)[C@@H]1NC(=O)[C@@H](N)Cc1ccc(O)cc1`, which IC50 is on record?
**A.** 640 nM

**Q.** With `CC1(C)SSC[C@@H](C(=O)N[C@@H](Cc2ccccc2)C(=O)O)NC(=O)[C@H](Cc2ccc(Br)cc2)NC(=O)CNC(=O)[C@@H]1NC(=O)[C@@H](N)Cc1ccc(O)cc1` as the compound, how does the IC50 read?
**A.** 120 nM

**Q.** Which IC50 does the source give for `CC1(C)SSC[C@@H](C(=O)N[C@@H](Cc2ccccc2)C(=O)O)NC(=O)[C@H](Cc2ccc(Cl)cc2)NC(=O)CNC(=O)[C@@H]1NC(=O)[C@@H](N)Cc1ccc(O)cc1` here?
**A.** 36 nM

**Q.** For `CC1(C)SSC[C@@H](C(=O)N[C@@H](Cc2ccccc2)C(=O)O)NC(=O)[C@H](Cc2ccc(F)cc2)NC(=O)CNC(=O)[C@@H]1NC(=O)[C@@H](N)Cc1ccc(O)cc1`, which IC50 is on record?
**A.** 32 nM

**Q.** For `CC1(C)SSC[C@@H](C(=O)N[C@@H](Cc2ccccc2)C(=O)O)NC(=O)[C@H](Cc2ccccc2)NC(=O)CNC(=O)[C@@H]1NC(=O)[C@@H](N)Cc1ccc(O)cc1` (H-Y[dPen]GFCF-OH; disulfide 2-5), which IC50 is on record?
**A.** 82.7 nM

**Q.** For `CC(C)[C@H](NC(=O)[C@H](CC(=O)O)NC(=O)[C@H](Cc1ccccc1)NC(=O)[C@@H](C)NC(=O)[C@@H](N)Cc1ccc(O)cc1)C(=O)N[C@H](C(=O)NCC(N)=O)C(C)C` [DELTORPHIN C], which IC50 is on record?
**A.** > 1500 nM

Test system: Opioid receptors; mu & delta
Assay: Selectivity ratio (mu/delta) of the compound
Assay type: protein assay

**Q.** For `CC1(C)SSC[C@@H](C(=O)N[C@@H](Cc2ccccc2)C(=O)O)NC(=O)[C@H](Cc2ccc(I)cc2)NC(=O)CNC(=O)[C@@H]1NC(=O)[C@@H](N)Cc1ccc(O)cc1`, which Selectivity is on record?
**A.** 1300

**Q.** Which Selectivity does the source give for `CC1(C)SSC[C@@H](C(=O)N[C@@H](Cc2ccccc2)C(=O)O)NC(=O)[C@H](Cc2ccc(Br)cc2)NC(=O)CNC(=O)[C@@H]1NC(=O)[C@@H](N)Cc1ccc(O)cc1` here?
**A.** 530

**Q.** For `CC1(C)SSC[C@@H](C(=O)N[C@@H](Cc2ccccc2)C(=O)O)NC(=O)[C@H](Cc2ccc(Cl)cc2)NC(=O)CNC(=O)[C@@H]1NC(=O)[C@@H](N)Cc1ccc(O)cc1`, which Selectivity is on record?
**A.** 160

**Q.** With `CC1(C)SSC[C@@H](C(=O)N[C@@H](Cc2ccccc2)C(=O)O)NC(=O)[C@H](Cc2ccc(F)cc2)NC(=O)CNC(=O)[C@@H]1NC(=O)[C@@H](N)Cc1ccc(O)cc1` as the compound, how does the Selectivity read?
**A.** 160

**Q.** For `CC1(C)SSC[C@@H](C(=O)N[C@@H](Cc2ccccc2)C(=O)O)NC(=O)[C@H](Cc2ccccc2)NC(=O)CNC(=O)[C@@H]1NC(=O)[C@@H](N)Cc1ccc(O)cc1` (H-Y[dPen]GFCF-OH; disulfide 2-5), which Selectivity is on record?
**A.** 200

Biological target: Delta-type opioid receptor (Mus musculus, UniProt P32300)
Sequence (P32300 whole entry): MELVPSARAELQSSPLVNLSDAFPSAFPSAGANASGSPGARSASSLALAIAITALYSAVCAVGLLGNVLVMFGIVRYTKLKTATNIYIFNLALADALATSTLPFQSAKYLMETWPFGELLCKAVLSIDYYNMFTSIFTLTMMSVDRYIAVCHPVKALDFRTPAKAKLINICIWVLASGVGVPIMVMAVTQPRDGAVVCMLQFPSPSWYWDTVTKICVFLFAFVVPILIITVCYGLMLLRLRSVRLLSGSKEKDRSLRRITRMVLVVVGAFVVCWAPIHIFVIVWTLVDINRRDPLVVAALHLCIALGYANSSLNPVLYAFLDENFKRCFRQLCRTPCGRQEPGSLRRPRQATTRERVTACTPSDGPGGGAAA
Assay: Inhibitory concentration against delta opioid receptor of electrically induced smooth muscle contraction of mouse vas deferens
Assay type: functional

**Q.** Which IC50 does the source give for `CC1(C)SSC[C@@H](C(=O)N[C@@H](Cc2ccccc2)C(=O)O)NC(=O)[C@H](Cc2ccc(I)cc2)NC(=O)CNC(=O)[C@@H]1NC(=O)[C@@H](N)Cc1ccc(O)cc1` here?
**A.** 0.3 nM

**Q.** Which IC50 does the source give for `CC1(C)SSC[C@@H](C(=O)N[C@@H](Cc2ccccc2)C(=O)O)NC(=O)[C@H](Cc2ccc(Br)cc2)NC(=O)CNC(=O)[C@@H]1NC(=O)[C@@H](N)Cc1ccc(O)cc1` here?
**A.** 0.028 nM

**Q.** For `CC1(C)SSC[C@@H](C(=O)N[C@@H](Cc2ccccc2)C(=O)O)NC(=O)[C@H](Cc2ccc(Cl)cc2)NC(=O)CNC(=O)[C@@H]1NC(=O)[C@@H](N)Cc1ccc(O)cc1`, which IC50 is on record?
**A.** 0.076 nM

**Q.** With `CC1(C)SSC[C@@H](C(=O)N[C@@H](Cc2ccccc2)C(=O)O)NC(=O)[C@H](Cc2ccc(F)cc2)NC(=O)CNC(=O)[C@@H]1NC(=O)[C@@H](N)Cc1ccc(O)cc1` as the compound, how does the IC50 read?
**A.** 0.028 nM

**Q.** With `CC1(C)SSC[C@@H](C(=O)N[C@@H](Cc2ccccc2)C(=O)O)NC(=O)[C@H](Cc2ccccc2)NC(=O)CNC(=O)[C@@H]1NC(=O)[C@@H](N)Cc1ccc(O)cc1` (H-Y[dPen]GFCF-OH; disulfide 2-5) as the compound, how does the IC50 read?
**A.** 0.016 nM

Test system: not listed separately
Assay: Selectivity ratio (GPI/MVD) of the compound
Assay type: functional
Procedure, shortened: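 IC50 ratio GPI/MVD. GPI: guinea pig ileum strips, 1-g tension, 0.4-ms pulses. MVD: male ICR mouse vas deferens (25–40 g), Mg-free Krebs, 0.5-g tension, 2.0-ms pulses. Both tissues at 37 °C, 0.1 Hz, cumulative doses with 3 min contact. Hill-equation fit, ≥4 tissues each.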

**Q.** Which Selectivity does the source give for `CC1(C)SSC[C@@H](C(=O)N[C@@H](Cc2ccccc2)C(=O)O)NC(=O)[C@H](Cc2ccc(I)cc2)NC(=O)CNC(=O)[C@@H]1NC(=O)[C@@H](N)Cc1ccc(O)cc1` here?
**A.** 2100

**Q.** Which Selectivity does the source give for `CC1(C)SSC[C@@H](C(=O)N[C@@H](Cc2ccccc2)C(=O)O)NC(=O)[C@H](Cc2ccc(Br)cc2)NC(=O)CNC(=O)[C@@H]1NC(=O)[C@@H](N)Cc1ccc(O)cc1` here?
**A.** 4300

**Q.** Which Selectivity does the source give for `CC1(C)SSC[C@@H](C(=O)N[C@@H](Cc2ccccc2)C(=O)O)NC(=O)[C@H](Cc2ccc(Cl)cc2)NC(=O)CNC(=O)[C@@H]1NC(=O)[C@@H](N)Cc1ccc(O)cc1` here?
**A.** 470

**Q.** For `CC1(C)SSC[C@@H](C(=O)N[C@@H](Cc2ccccc2)C(=O)O)NC(=O)[C@H](Cc2ccc(F)cc2)NC(=O)CNC(=O)[C@@H]1NC(=O)[C@@H](N)Cc1ccc(O)cc1`, which Selectivity is on record?
**A.** 1100

**Q.** Which Selectivity does the source give for `CC1(C)SSC[C@@H](C(=O)N[C@@H](Cc2ccccc2)C(=O)O)NC(=O)[C@H](Cc2ccccc2)NC(=O)CNC(=O)[C@@H]1NC(=O)[C@@H](N)Cc1ccc(O)cc1` (H-Y[dPen]GFCF-OH; disulfide 2-5) here?
**A.** 5100
